Experimental data published in ChEMBL document CHEMBL2150889, “Azetidinyl oxadiazoles as potent mGluR5 positive allosteric modulators” (Bioorg Med Chem Lett, 2012).

Experiments:
[1] = target: T1, Metabotropic glutamate receptor 5 (Homo sapiens, UniProt P41594); assay: Positive allosteric modulation of human mGluR5 expressed in recombinant HEK293 cells by FLIPR assay; format: cell-based; set-up: Activity: concentration or dose not given beside the values
Outline: (§1)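 HEK293 cells recombinantly expressing human mGluR5 were seeded at 2×10^4 cells/well on poly-D-lysine. They were incubated overnight at 37 °C in glutamate/glutamine-free medium, then loaded for 1 h at 37 °C with calcium 5 dye containing 3 U/ml glutamic pyruvic transaminase and 3 mM sodium pyruvate. Calcium flux was read by FLIPR.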

[2] = target: T1, Metabotropic glutamate receptor 5; assay: Negative allosteric modulation of human mGluR5 expressed in recombinant HEK293 cells by FLIPR assay; format: cell-based; settings: for inhibition: concentration not given here; outline: as §1

Row | SMILES | Activity [1] [%] | EC50 [1] [µM] | Emax [1] [%] | IC50 [2] [µM] | inhibition [2] [%]
1 | CC1CCC(C(=O)N2CC(c3nc(-c4cccc(F)c4)no3)C2)CC1 (configuration not stated) | 11 | 2.2 | 47 | > 10 | –
2 | Cc1cccc(-c2noc([C@@H]3CCN3C(=O)c3ccccc3F)n2)c1 | – | > 10 | 6.2 | 1.8 | 58
3 | COC1CCCN(C(=O)N2CC(c3nc(-c4cccc(Cl)c4)no3)C2)C1 (configuration not stated) | – | > 10 | -14 | 1.83 | 80
4 | O=C(N1CCC(F)CC1)N1CC(c2nc(-c3cccc(Cl)c3)no2)C1 | 61 | 0.99 | 41 | > 10 | –
5 | O=C(C1CCC(C(F)(F)F)CC1)N1CC(c2nc(-c3cccc(F)c3)no2)C1 (configuration not stated) | 37 | 0.68 | 56 | > 10 | –
6 | O=C(C1CCCCC1)N1CC(c2nc(-c3cccc(Cl)c3)no2)C1 | 35 | 0.52 | 43 | > 10 | –
7 | Cc1cccc(-c2noc(C3CN(C(=O)C4CCC(C)CC4)C3)n2)c1 (configuration not stated) | 49 | 0.97 | 68 | > 10 | –
8 | O=C(Cc1cccc(F)c1)N1CC[C@H]1c1nc(-c2cccc(F)c2)no1 | 75 | 2.4 | 52 | > 10 | –
9 | O=C(c1ccc(Cl)cc1)N1CC(c2nc(-c3cccc(F)c3)no2)C1 | 82 | 2.5 | 62 | > 10 | –
10 | Cc1cccc(-c2noc(C3CN(C(=O)C4CCCO4)C3)n2)c1 (configuration not stated) | – | > 10 | 3 | 1.9 | 79
11 | Cc1cccc(-c2noc(C3CN(C(=O)C4CCCC4)C3)n2)c1 | – | > 10 | -7 | 2.5 | 70
12 | Cc1cccc(-c2noc(C3CN(C(=O)c4ccc(Cl)cc4)C3)n2)c1 | 6.3 | 7.1 | 33 | > 10 | –
13 | Cc1cccc(-c2noc(C3CN(C(=O)C4CCOCC4)C3)n2)c1 | – | > 10 | -2 | 1.8 | 74
14 | Cc1cccc(-c2noc(C3CN(C(=O)C4CCCC(C)C4)C3)n2)c1 (configuration not stated) | 19 | 0.5 | 46 | > 10 | –
15 | O=S(=O)(c1ccc(F)cc1)N1CC(c2nc(-c3cccc(Cl)c3)no2)C1 | – | > 10 | -7 | 0.13 | 85
16 | O=C(c1ccc(F)c(F)c1)N1CC(c2nc(-c3cccc(F)c3)no2)C1 | 50 | 3.2 | 35 | > 10 | –
17 | Cc1cccc(-c2noc(C3CN(C(=O)C4CCC(C(F)(F)F)CC4)C3)n2)c1 (configuration not stated) | – | 1 | 36 | > 10 | 3
18 | O=C([C@@H]1CC2CCC1C2)N1CC(c2nc(-c3cccc(Cl)c3)no2)C1 (some centres not stated) | – | 0.098 | 66 | – | –
19 | CC1CCCC(C(=O)N2CC(c3nc(-c4cccc(Cl)c4)no3)C2)C1 (configuration not stated) | 34 | 0.41 | 53 | > 10 | –
20 | Cc1cccc(-c2noc(C3CN(C(=O)C4CCCCC4)C3)n2)c1 | 20 | 0.95 | 45 | > 10 | –

Row | SMILES | Activity [1] [%] | EC50 [1] [µM] | Emax [1] [%] | IC50 [2] [µM] | inhibition [2] [%]
21 | O=C([C@H]1CC2CCC1C2)N1CC(c2nc(-c3cccc(Cl)c3)no2)C1 (some centres not stated) | – | 0.074 | 120 | – | –
22 | CC1CCCN(C(=O)N2CC(c3nc(-c4cccc(Cl)c4)no3)C2)C1 (configuration not stated) | – | > 10 | 6 | 3.4 | 69
23 | Cc1cccc(S(=O)(=O)N2CC(c3nc(-c4cccc(Cl)c4)no3)C2)c1 | – | > 10 | -2 | 0.39 | 82
24 | O=C(Cc1ccc(F)cc1)N1CC[C@H]1c1nc(-c2cccc(F)c2)no1 | 12 | 1.2 | 29 | > 10 | –
25 | O=C(C1CCC2(CCC2)CC1)N1CC(c2nc(-c3cccc(Cl)c3)no2)C1 | 24 | 1.1 | 40 | > 10 | –
26 | O=C([C@@H]1CC2CCC1C2)N1CC(c2nc(-c3cccc(F)c3)no2)C1 (some centres not stated) | – | 0.1 | 110 | – | –
27 | Cc1cccc(-c2noc(C3CN(C(=O)C4CCOC4)C3)n2)c1 (configuration not stated) | – | > 10 | -7 | 1.3 | 80
28 | O=C(c1ccccc1F)N1CC(c2nc(-c3cccc(Cl)c3)no2)C1 | – | > 10 | -12 | 0.67 | 86
29 | Cc1cccc(-c2noc(C3CN(C(=O)c4ccc(F)cc4)C3)n2)c1 | – | 1.4 | 32 | > 10 | 50
30 | O=C(C1CCCO1)N1CC(c2nc(-c3cccc(Cl)c3)no2)C1 (configuration not stated) | – | > 10 | -3 | 0.89 | 79
31 | Cc1cccc(-c2noc([C@@H]3CCN3C(=O)c3ccc(F)c(F)c3)n2)c1 | 92 | 1.5 | 51 | > 10 | –
32 | CC1CCN(C(=O)N2CC(c3nc(-c4cccc(Cl)c4)no3)C2)C1 (configuration not stated) | – | > 10 | 88 | > 10 | 80
33 | O=S(=O)(c1ccc(Cl)cc1)N1CC(c2nc(-c3cccc(Cl)c3)no2)C1 | – | > 10 | 7 | 0.17 | 79
34 | O=C(N1CCCCC1)N1CC(c2nc(-c3cccc(Cl)c3)no2)C1 | 87 | 0.37 | 44 | > 10 | –
35 | O=C(c1ccccc1F)N1CC[C@H]1c1nc(-c2cccc(F)c2)no1 | – | > 10 | 57 | 0.92 | 68
36 | CC1CCN(C(=O)N2CC(c3nc(-c4cccc(Cl)c4)no3)C2)CC1 | – | 0.865 | 66 | > 10 | –
37 | O=C([C@@H]1CC2CCC1C2)N1CC(c2nc(-c3ccccc3)no2)C1 (some centres not stated) | – | 0.4 | 88 | – | –
38 | Cc1cccc(-c2noc(C3CN(C(=O)C4CCC(F)(F)CC4)C3)n2)c1 | 3 | 0.59 | 36 | > 10 | –
39 | Cc1ccc(C(=O)N2CC(c3nc(-c4cccc(F)c4)no3)C2)cc1 | 30 | 6.8 | 27 | > 10 | –
40 | Cc1cccc(-c2noc(C3CN(C(=O)C4CCC4)C3)n2)c1 | – | > 10 | 3 | 1 | 77

Row | SMILES | Activity [1] [%] | EC50 [1] [µM] | Emax [1] [%] | IC50 [2] [µM] | inhibition [2] [%]
41 | Cc1cccc(-c2noc(C3CN(C(=O)c4ccccc4F)C3)n2)c1 | – | > 10 | 5 | 1.4 | 64
42 | O=C(N1CCCCCC1)N1CC(c2nc(-c3cccc(Cl)c3)no2)C1 | 41 | 0.047 | 44 | > 10 | –
43 | Cc1cccc(-c2noc(C3CN(S(=O)(=O)c4ccc(F)cc4)C3)n2)c1 | – | > 10 | 6 | 0.95 | 74
44 | Cc1ccc(S(=O)(=O)N2CC(c3nc(-c4cccc(C)c4)no3)C2)cc1 | – | > 10 | 1 | 0.67 | 80
45 | O=C(C1CCC(C(F)(F)F)CC1)N1CC(c2nc(-c3cccc(Cl)c3)no2)C1 (configuration not stated) | 5 | 1 | 40 | > 10 | –
46 | COC1CCN(C(=O)N2CC(c3nc(-c4cccc(Cl)c4)no3)C2)CC1 | – | > 10 | 11 | > 10 | –
47 | CC1CN(C(=O)N2CC(c3nc(-c4cccc(Cl)c4)no3)C2)CC(C)O1 (configuration not stated) | – | > 10 | – | 0.99 | 51
48 | O=C([C@H]1CC2CCC1C2)N1CC(c2nc(-c3ccccc3)no2)C1 (some centres not stated) | – | 0.12 | 160 | – | –
49 | Cc1cccc(-c2noc(C3CN(S(=O)(=O)c4cccc(C)c4)C3)n2)c1 | – | > 10 | -4 | 0.65 | 76
50 | Cc1cccc(-c2noc([C@@H]3CCN3C(=O)c3ccc(C#N)cc3)n2)c1 | – | > 10 | 88 | 1.4 | 72
51 | Cc1ccc(S(=O)(=O)N2CC(c3nc(-c4cccc(Cl)c4)no3)C2)cc1 | – | > 10 | 2 | 0.92 | 75
52 | O=C(C1CCC1)N1CC(c2nc(-c3cccc(Cl)c3)no2)C1 | – | > 10 | -7 | 1.5 | 75
53 | O=C(C1CCC(F)(F)CC1)N1CC(c2nc(-c3cccc(F)c3)no2)C1 | – | 0.52 | 53 | > 10 | 11
54 | CC1CCC(C(=O)N2CC(c3nc(-c4cccc(Cl)c4)no3)C2)CC1 (configuration not stated) | 120 | 1.5 | 75 | > 10 | –
55 | O=C(c1cccc(F)c1)N1CC(c2nc(-c3cccc(Cl)c3)no2)C1 | – | > 10 | -12 | 0.78 | 87
56 | O=C(N1CCCC(F)C1)N1CC(c2nc(-c3cccc(Cl)c3)no2)C1 (configuration not stated) | 81 | 0.2 | 51 | > 10 | –
57 | O=C(c1ccc(F)cc1)N1CC(c2nc(-c3cccc(F)c3)no2)C1 | 6 | 2.4 | 40 | > 10 | –
58 | O=C(C1CCCCC1)N1CC(c2nc(-c3cccc(F)c3)no2)C1 | 19 | 1 | 46 | > 10 | –
59 | Cc1cccc(-c2noc(C3CN(C(=O)c4cccc(F)c4)C3)n2)c1 | – | > 10 | 15 | 2.1 | 62
60 | Cc1cccc(-c2noc(C3CN(S(=O)(=O)c4ccc(Cl)cc4)C3)n2)c1 | – | > 10 | 3 | 1.1 | 75
